In data set [1] the test system is Rattus norvegicus. Nature of the data set: Gastrointestinal toxicity in Wistar rat assessed as ulcer index at 1 mg/kg, po after 14 days. It is filed as organism-based. The arrangement: route oral. As to conditions: in vivo, 336 h. Put shortly:
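Gastric mucosa examined for ulceration at post-mortem of female albino rats sacrificed at the end of the 14-day once-daily oral dosing in the Freund's adjuvant arthritis study; ulcer index scored per animal. Mean ± SEM, n = 6.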

Data set [2] has as its system Rattus norvegicus. Nature of the data set: Gastrointestinal toxicity in Wistar rat assessed as ulcer index at 30 mg/kg, po after 6 hrs. It is filed as organism-based. The note with it: in vivo. More on the design: dose 30 mg/kg, route oral. Put shortly: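 Female Wistar rats, 175±25 g, fasted 24 h, dosed orally once; sacrificed 6 h later by cervical dislocation. Stomach opened along greater curvature, saline-washed, mucosa inspected with a hand lens. Lesions graded I (edema/hyperemia/petechiae), II (hemorrhagic lesions with small erosions), III (deep ulcers); UI = nI + 2nII + 3nIII. Mean ± SEM, n = 6.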

In data set [3] the test system is Rattus norvegicus. Nature of the data set: Antiarthritic activity in Freund's complete adjuvant challenged Albino rat model assessed as change in body weight at 10 mg/kg, po administered for 14 days daily once starting a day before adjuvant challenge. It counts as functional. As to conditions: 336 h, read-out: INH.
Data set [4] relates to Rattus norvegicus. The data set is described as follows: Antiarthritic activity in Albino rat assessed as inhibition of Freund's complete adjuvant-induced paw volume at 10 mg/kg, po administered for 14 days daily once starting a day before adjuvant challenge measured on day 13. It counts as functional. Put shortly: (§1)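 Female albino rats, 160±10 g, six per group, dosed orally once daily for 14 days starting the day before 0.1 ml Freund's complete adjuvant into the right hind paw subplantar surface. Both hind paw volumes, measured up to a mark at the lateral malleolus, taken before and daily after adjuvant.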

The subject of data set [5] is Rattus norvegicus. The data set is described as follows: Antiarthritic activity in Albino rat assessed as inhibition of Freund's complete adjuvant-induced paw volume at 10 mg/kg, po administered for 14 days daily once starting a day before adjuvant challenge measured on day 8. It is filed as functional. Put shortly:
as §1

Data set [6] deals with Rattus norvegicus. The data set is described as follows: Antiarthritic activity in Albino rat assessed as inhibition of Freund's complete adjuvant-induced paw volume at 10 mg/kg, po administered for 14 days daily once starting a day before adjuvant challenge measured on day 3. It is filed as functional. Put shortly: as §1
Data set [7] concerns Rattus norvegicus. Nature of the data set: Antipyretic activity in Wistar rat assessed as change in LPS-induced rectal temperature at 10 mg/kg, po administered 30 mins before LPS challenge after 7 hrs. It is filed as functional. The method, boiled down: (§2)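 Adult female Wistar rats, 170±20 g, fasted 24 h, dosed orally at 09:00; 30 min later E. coli 0111:B4 phenol-extracted LPS in apyrogenic saline given i.p. Rectal temperature by telethermometer probe just before and 1–7 h hourly after LPS; temperature index calculated from these readings. n = 6.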

Data set [8] concerns Rattus norvegicus. The data set is described as follows: Antipyretic activity in Wistar rat assessed as change in LPS-induced rectal temperature at 10 mg/kg, po administered 30 mins before LPS challenge after 6 hrs. It counts as functional. The method, boiled down:
as §2

The test system of data set [9] is Rattus norvegicus. Nature of the data set: Antipyretic activity in Wistar rat assessed as change in LPS-induced rectal temperature at 10 mg/kg, po administered 30 mins before LPS challenge after 5 hrs. It counts as functional. The method, boiled down: as §2
The subject of data set [10] is Rattus norvegicus. Nature of the data set: Antipyretic activity in Wistar rat assessed as change in LPS-induced rectal temperature at 10 mg/kg, po administered 30 mins before LPS challenge after 4 hrs. It counts as functional. The method, boiled down:
as §2

Data set [11] concerns Rattus norvegicus. The data set is described as follows: Antipyretic activity in Wistar rat assessed as change in LPS-induced rectal temperature at 10 mg/kg, po administered 30 mins before LPS challenge after 3 hrs. It is filed as functional. The method, boiled down:
as §2

The subject of data set [12] is Rattus norvegicus. The data set is described as follows: Antipyretic activity in Wistar rat assessed as change in LPS-induced rectal temperature at 10 mg/kg, po administered 30 mins before LPS challenge after 2 hrs. It counts as functional. The method, boiled down:
as §2

For data set [13], the system named is Rattus norvegicus. The data set is described as follows: Antipyretic activity in Wistar rat assessed as change in LPS-induced rectal temperature at 10 mg/kg, po administered 30 mins before LPS challenge after 1 hr. It is filed as functional. The method, boiled down: as §2
Data set [14] deals with Mus musculus. Nature of the data set: Analgesic activity in Swiss albino mouse assessed as inhibition of acetic acid-induced writhing at 10 mg/kg, po administered 60 mins before acetic acid challenge after 5 to 15 mins relative to control. It is filed as functional. Put shortly:
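Female Swiss albino mice, 20±5 g, fasted overnight with free water access, dosed orally; 1 h later injected i.p. with 1% v/v acetic acid at 0.1 ml/10 g. Writhes (full hind-limb extension) counted for 15 min, starting 5 min after injection; only animals giving 20 or more writhes used. % inhibition = 100(1−Wt/Wc) vs control group mean; six animals per group.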

Data set [15] relates to Rattus norvegicus. Nature of the data set: Antiinflammatory activity in Wistar rat assessed as inhibition of carrageenan-induced hind paw edema volume at 10 mg/kg, po administered 60 mins before carrageenan challenge after 24 hrs relative to control. It is filed as functional. Background: Carrageenan injected into the paw causes an acute inflammation.
For data set [16], the system named is Rattus norvegicus. Nature of the data set: Antiinflammatory activity in Wistar rat assessed as inhibition of carrageenan-induced hind paw edema volume at 10 mg/kg, po administered 60 mins before carrageenan challenge after 6 hrs relative to control. It is filed as functional.
The subject of data set [17] is Rattus norvegicus. Nature of the data set: Antiinflammatory activity in Wistar rat assessed as inhibition of carrageenan-induced hind paw edema volume at 10 mg/kg, po administered 60 mins before carrageenan challenge after 4 hrs relative to control. It is filed as functional. Put shortly:
(§3)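 Female Wistar rats (170± 20 g), fasted overnight, n=6 per group; dosed orally, then 0.1 ml of 1% carrageenan injected subplantar into right hind paw 1 h later.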

For data set [18], the system named is Rattus norvegicus. The data set is described as follows: Antiinflammatory activity in Wistar rat assessed as inhibition of carrageenan-induced hind paw edema volume at 10 mg/kg, po administered 60 mins before carrageenan challenge after 3 hrs relative to control. It is filed as functional. The method, boiled down: as §3
Data set [19] relates to Rattus norvegicus. Nature of the data set: Antiinflammatory activity in Wistar rat assessed as inhibition of carrageenan-induced hind paw edema volume at 10 mg/kg, po administered 60 mins before carrageenan challenge after 1 hr relative to control. It is filed as functional. Put shortly: as §3
Data set [20] is filed under the species Rattus norvegicus. The data set is described as follows: animal or person. The note with it: Wistar, po, read-out: INH.

Regarding `COc1ccc2c(c1)c(CC(=O)O)c(C)n2C(=O)c1ccc(Cl)cc1` [INDOMETHACIN], the UI in data set [1] worked out at 72; in [2] it was 31.37. The inhibition in vivo at 10 mg/kg in [3] came to 5.68 g; in data set [4], 46.5%; in [5], 43.9%; in data set [6], 37.5%; in data set [14] it was 51.5%; in data set [15] it was 13.3%. Besides, the inhibition in vivo at 10 mg/kg in data set [16] was determined as 48.1%; in [17], 57.8%; in data set [18], 65.2%; in data set [19], 50%; in data set [20] it was 58%. For the same compound, the Activity in data set [7] is 0.55 °C; in data set [8], 0.35 °C; in [9], 0.3 °C; in data set [10], 0.22 °C; in data set [11], -0.11 °C; in [12], -1.03 °C. Besides, the Activity in data set [13] is -0.39 °C.

Source of the values: ChEMBL document CHEMBL1151773, “Synthesis and biological evaluation of amide derivatives of (5,6-dimethoxy-2,3-dihydro-1H-inden-1-yl)acetic acid as anti-inflammatory agents with reduced gastrointestinal ulcerogenecity” (Eur J Med Chem, 2008).
